# Most compounds without a hit are left out; they make up all but 3.4% or so of the library.
# beta cell repl: inducers of MIN6 beta-cell proliferation, primary screen, ATP luminescence, uHTS | proliferation, % at 10 µM | hit rate 0.29% among 330,000 | MIN6 cells proliferation, ATPlite luminescence, 48 h; cells starved in 0.2% serum; 100% = growth in 10% serum;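 active means compounds whose signal lies at least 3.5 SD above the mean of all wells on their plate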;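 further: 0% = DMSO-treated cells in low-serum medium and 100% = 10% serum control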
# MC4R barr agon: MC4R agonists recruiting beta-arrestin, primary screen, cell-based, luminescence, agonist arm of biased-ligand search | Melanocortin receptor 4 (Homo sapiens), P32245 | U2OS MC4R beta-arrestin complementation; percent of melanotan II response, DMSO zero | activation, % at 8.9 µM | hit rate 0.98% among 360,000 | AID 540308, 2011;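 active means activation above a per-plate cutoff, the mean activation of sample wells on that plate plus 3 SD, cut at about 8% in these data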
# HTR2A ag: mouse Htr2a agonists via beta-arrestin recruitment, primary screen, cell-based, luminescence; CHO-K1 mHTR2A beta-arrestin complementation; percent of 30 µM serotonin response; activation, % at 7.6 µM; hit rate 0.66% among 360,000;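 active means activation above a run cutoff, the mean activation of all tested compounds plus 3 SD, cut at about 14% in these data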;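 further: 0% = plate median of compound wells and 100% = 30 µM serotonin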
# TMEM16A act: TMEM16A chloride channel activators or potentiators, primary screen, cell-based, HTS; HEK293 TMEM16A/YFP-H148Q/I152L, iodide quench fluorescence; hits give low values; hit rate 0.3% among 340,000; Anoctamin-1 (Mus musculus), Q8BHY3; B-score at 10 µM;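 active means fluorescence-ratio B-score plate-corrected deviation score at least 3 library SD below zero, with starting fluorescence score within 5 deviations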;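 further: channel opened by trigger with iodide after compound preincubation; score built on the fluorescence ratio of max minus min over baseline; more negative score means more quench and so TMEM16A activation or potentiation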
# MC4R antagonist: MC4R antagonists of cAMP signaling, primary screen, cell-based, TR-FRET, antagonist arm of biased-ligand search; Melanocortin receptor 4 (Homo sapiens), P32245; MC4R-expressing cells, MTII-stimulated cAMP, LANCE TR-FRET; inhibition, % at 6.5 µM; hit rate 0.48% among 360,000; AID 540295, 2011;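 active means inhibition above its plate's cutoff, the mean of tested wells on that plate plus 3 SD, cut at about 29% in these data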;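 further: 0% = Melanotan II alone and 100% = Melanotan II plus saturating MCL0020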
#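 System – human MC4R-expressing U2OS cells · Also added – Melanotan II · Dosing – one concentration, 6.5 µM nominal · Timing – 30-min compound, 1-h challenge, 1-h detection, room temperature · Measured by – Eu-cAMP/anti-cAMP TR-FRET, emission 671 nm · Replicates – singlicate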
# TMEM16A inh: TMEM16A chloride channel inhibitors, primary screen, cell-based, HTS; Anoctamin-1 (Mus musculus), Q8BHY3; HEK293 TMEM16A/YFP iodide influx fluorescence, ionomycin; normalized B-score (activity score, 25-100; higher = stronger inhibition) at 10 µM; hit rate 1.2% among 310,000;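 active means ratio plate-corrected score three or more library SD toward inhibition, starting fluorescence score within five deviations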;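 further: score derived from kinetic fluorescence span divided by baseline fluorescence per well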
# The depositor's hits bear a star; i = inactive; . = no result shown.
SMILES,beta cell repl,MC4R barr agon,HTR2A ag,TMEM16A act,MC4R antagonist,TMEM16A inh
Cc1ccc(S(=O)(=O)N2CCC(=O)N(C(COCc3ccc(C(F)(F)F)cc3)Cc3ccccc3)CC2)cc1 (stereo unspecified),-6,1,-5,-34*,10,i
COc1cccc(CN2CCC2(C)C(=O)Nc2cccc(Oc3ccccc3)c2)c1OC (stereo unspecified),.,0,-4,.,25,.
C=CCn1c(SCC(=O)N2CCN(c3ccc(F)cc3)CC2)nnc1-c1ccco1,-2,1,-3,i,8,25*
O=C(c1ccccc1)c1cc2cc(Cl)ccc2[nH]1,-2,8.3*,0,i,2,i
CCOC(=O)c1nc(C)nc(Sc2n[nH]c(-c3ccc(C(C)(C)C)cc3)n2)c1C,-3,9.3*,0,i,-1,i
COc1cccc(OC)c1OCCCc1c(C)n[nH]c1C,0,1,5,i,16,i
O=C(CSc1c(F)c(F)cc(F)c1F)Nc1ccc(C2SCCS2)cc1,1,8.5*,-4,i,6,i
COc1ccc(-c2nnc(SCC(=O)N3CCN(c4ccccc4)CC3)o2)cc1OC,1,0,4,i,-2,i
Cn1c(=O)c(/C=C/c2ccc(F)cc2)nc2ccccc21,.,-3,-7,-7*,-11,.
COc1ccc(-n2c(SCC(=O)Nc3cc(C)on3)nc3c(c2=O)SCC3)cc1,6,1,1,i,0,i
COC(=O)N(C)C[C@H]1OCc2cnnn2CCCC(=O)N([C@@H](C)CO)C[C@H]1C,.,-1,-1,.,8,.
O=[N+]([O-])c1cc(Br)c(O)c(/C=N/Nc2nnnn2-c2cccc3ccccc23)c1,-6,-4,-11,i,-4,100*
Cc1c(CCOC(=O)C23CC4CC(CC(C)(C4)C2)C3)sc[n+]1CC(=O)c1ccccc1,-6,9.3*,-8,i,-12,i
Cc1sc(NC(=O)CN2CCOCC2)nc1-c1ccc2c(c1)CCN2S(=O)(=O)c1ccccc1,-4,-1,2,i,12,25*
C[C@@H](CN1CCC[C@H]1CN1C(N)=NC[C@@H]1Cc1ccccc1)N1C[C@@H](Cc2ccccc2)N(CCc2ccc(Cl)c(Cl)c2)C1=N,-3,2,-11,i,33*,.
N#Cc1ccccc1OCC(=O)Nc1nnc(C2CC2)s1,-3,1,7,i,0,.
CC1CCN(S(=O)(=O)c2ccc(NC(=O)Cn3nnc(-c4ccccc4)n3)cc2)CC1,-3,37*,-1,i,-4,i
C(=Cc1c[nH]c2ccccc12)c1nccc2ccccc12,.,2,-5,i,-6,.
COc1cccc(NC(=O)CN(C)C(C)C(=O)NC(C)c2ccc(Cl)cc2Cl)c1 (stereo unspecified),-2,-1,-9,i,-2,.
COc1ccc(CN2C(=O)C(CC(=O)NCc3cccs3)CC(C(=O)N3CCOCC3)=C2C)cc1 (stereo unspecified),.,-1,-1,.,-2,.
CCOc1ccc2c(c1)s/c(=N\S(=O)(=O)c1ccc(OC)cc1)n2C(F)F,-2,-1,-6,i,-1,25*
COCCN(C(=O)CCC(=O)Nc1nccs1)C(C(=O)NC(C)(C)C)c1ccc(C)cc1 (stereo unspecified),-1,0,-3,i,10,i
O=C1CC2(CCN(C(=O)c3ccc(F)c(F)c3)CC2)Oc2ccccc21,-5,-2,5,i,4,i
N#C/C(=C\c1ccc(O)c(O)c1)C(=O)N1CCc2ccccc21,-4,-2,-5,i,8,25*
CCN1C(=O)/C(=C\c2ccc(F)cc2)N=C1SCC(=O)NCc1ccco1,0,8.6*,5,i,2,i
SMILES,beta cell repl,MC4R barr agon,HTR2A ag,TMEM16A act,MC4R antagonist,TMEM16A inh
O=[N+]([O-])c1ccccc1S(=O)(=O)NCCC1=CCCCC1,-6,-3,-4,i,20,25*
CCn1c(SCC(N)=O)nnc1-c1ccco1,-4,3,7,i,-4,i
Cc1ccc(Cn2cc(CN3CC(N4CCN(Cc5ccccc5F)CC4)CS3(=O)=O)nn2)cc1 (stereo unspecified),.,.,12,.,.,.
CCN(CC)C(=O)C1=C(C)N(CCCN2CCCC2=O)C(=O)C(CC(=O)NC2CCCC2)C1 (stereo unspecified),.,1,3,.,9,.
CCOc1ncccc1C(=O)Nc1cccc(S(=O)(=O)N2CCCCC2)c1,1,-2,5,i,4,.
Cc1ccc(/C=C2/SC(=S)N(CCCC(=O)Nc3cc([N+](=O)[O-])ccc3O)C2=O)cc1,-7,0,0,i,2,i
N#Cc1c(-c2ccc(Br)cc2)cc(-c2cccnc2)nc1N,0,-1,-4,i,7,i
O=C(Nc1nc(-c2ccco2)c(-c2ccco2)s1)C1CC(=O)N(c2ccc3c(c2)OCCO3)C1 (stereo unspecified),-2,0,0,-6.2*,5,i
Cc1c(N(C)S(=O)(=O)c2ccc(Cl)c(C(=O)NCC(C)(C)N3CCOCC3)c2)c(=O)n(-c2ccccc2)n1C,.,-1,-11,i,5,.
CCCCc1cc(O)c(CCCC)c(O)c1,-4,-1,-5,i,-27,100*
COc1ccc(N2CCN(S(=O)(=O)c3ccc(Cl)c(C(F)(F)F)c3)CC2)cc1,0,8.5*,3,i,6,i
CO[C@H]1CN(C)C(=O)c2cc(NC(=O)c3cc(C)on3)ccc2OC[C@@H](C)N(C(=O)C2CC2)C[C@H]1C,.,.,-1,.,.,.
Cc1c(/C=N/NC(=O)C(NC(=O)c2ccc3c(c2)OCO3)C(C)C)c2ccccc2n1C (stereo unspecified),-4,1,2,-5.7*,8,i
CCN(CC)c1ccc2c(-c3ccc(S(=O)(=O)O)cc3S(=O)(=O)[O-])c3ccc(=[N+](CC)CC)cc-3oc2c1,2,-4,-2,i,50*,i
N#C/C(=C/C1=C(N2CCOCC2)C(=C/c2ccc(Cl)cc2Cl)/CC1)C(=O)Nc1ccccc1F,.,-4,3,i,0,.
COCCOC(=O)C1=C(C)N(Cc2ccccc2)C(=O)NC1c1ccc(OC)cc1 (stereo unspecified),0,-1,-4,i,0,100*
CC1C2(C)OC(=N)C(C#N)(C(C)O2)C1(C#N)C#N (stereo unspecified),1,-1,-2,-6.3*,8,i
O=C(O)c1[nH]c2ccccc2c1NS(=O)(=O)c1ccc(F)cc1,-2,-3,1,-49*,-3,i
CCOc1ccc(NC(=O)COc2nsnc2N2CCCCC2)cc1,-2,9.0*,2,i,-2,i
